Source: PubChem BioAssay (The Scripps Research Institute Molecular Screening Center)
OX1R antag-1: antagonists of human orexin 1 receptor (OX1R) | OX1R-expressing cells, FRET antagonist read-out | actives 1.8% (n = 330,000) | inhibition, % at 6.6 µM; in the data active means inhibition mostly above about 38%, no sharp cut-off; inactive means mostly below about 40%
OX1R antag-2: OX1R (HCRTR1) antagonists, primary screen, fluorescence, CHO/OX1R cells, Fluo-8 calcium, orexin A | AID 434989, 2010 | actives 0.43% (n = 330,000) | inhibition, % at 5 µM | Orexin/Hypocretin receptor type 1 (Homo sapiens), O43613 | Fluo-8 calcium fluorescence;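 active means inhibition above its plate's threshold, mean inhibition of all tested compounds on the plate plus 3 SD, cut at about 37% in these data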
CHO parental Ca: ATP-evoked calcium signal inhibitors, parental CHO, primary screen, counter-screen for OX1R antagonist project, cell-based, fluorescence, Fluo-8 calcium dye | actives 0.63% (n = 330,000) | parental CHO-K1, ATP-induced calcium, Fluo-8 fluorescence | inhibition, % at 5.6 µM;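 active means inhibition above that plate's mean sample inhibition plus 3 SD, cut at about 26% in these data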
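Material: Parental CHO cells | Reagent: ATP | Compound dosing: Single nominal dose of 5.6 µM per compound | Detection: Intracellular calcium via Fluo-8 no-wash fluorescent dye | Read-out: % inhibition of ATP-induced calcium mobilization | Benchmarks: Low control ATP plus DMSO, high control DMSO only | Replicates: Singlicate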
TAAR1 agonist: human TAAR1 agonists, primary screen, Fluo-8 calcium fluorescence, CHO RD-HGA16 cells. Trace amine-associated receptor 1 (Homo sapiens), Q96RJ0. activation, % at 3 µM. actives 0.99% (n = 360,000). vehicle wells 0%, saturating PEA agonist 100%;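 active means activation above the mean activation of all test compounds in the run plus 3 SD, cut at about 38% in these data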
Target sequence (Q96RJ0 whole entry, looked up): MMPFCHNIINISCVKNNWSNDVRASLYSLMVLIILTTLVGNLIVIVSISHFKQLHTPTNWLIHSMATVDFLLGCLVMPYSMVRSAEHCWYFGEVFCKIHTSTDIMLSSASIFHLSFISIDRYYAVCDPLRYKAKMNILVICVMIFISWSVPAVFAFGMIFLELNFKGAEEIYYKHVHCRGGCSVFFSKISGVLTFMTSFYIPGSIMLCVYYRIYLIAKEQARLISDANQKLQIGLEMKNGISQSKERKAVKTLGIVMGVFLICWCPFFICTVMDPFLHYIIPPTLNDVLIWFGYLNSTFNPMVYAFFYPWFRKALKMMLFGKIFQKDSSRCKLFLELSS
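System: CHO RD-HGA16 cells carrying human TAAR1 plus Gα16; Incubation: 17-24 h seeding, 75 min 37 °C dye, 30 min RT; Measured by: Fluo-8 fluorescence, 5 s baseline then 140 s kinetic read; Control set: DMSO and PEA EC100; Replication: single well for each compound.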
TAAR1 antagonist: human TAAR1 antagonists, primary screen, Fluo-8 calcium fluorescence, CHO RD-HGA16 cells; Trace amine-associated receptor 1 (Homo sapiens), Q96RJ0; actives 1.5% (n = 360,000); inhibition, % at 3 µM; AID 624466, 2012; antagonist;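 active means inhibition above a per-plate cutoff, the mean inhibition of test compounds on that plate plus 3 SD, cut at about 49% in these data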
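test system = CHO RD-HGA16 cells bearing hTAAR1 | replication = singlicate | controls = DMSO-only wells and EC80 β-PEA-stimulated wells | reagent = EC80 β-phenethylamine stimulus | read-out basis = percent inhibition of PEA-evoked calcium signal, max/basal emission ratio | schedule = seeding 17-24 h prior, 75-min 37 °C, 30-min RT dye loading | signal = kinetic Fluo-8 calcium fluorescence measurement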
GPR7 antagonist: GPR7 receptor antagonists, primary screen, cell-based, fluorescence, single concentration; GPR7-expressing cells, fluorescence antagonist assay; Neuropeptides B/W receptor type 1 (Homo sapiens), P48145; inhibition, % at 4.4 µM; actives 1.1% (n = 290,000); AID 1861, 2009; in the data active means inhibition above about 16%, passing the limit was not always enough;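 further: cells stimulated with the agonist NPW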
OX1R HTRF conf: OX1R (HCRTR1) antagonists, confirmation, cell-based, HTRF. shares compounds with OX1R antag-1. OX1R-expressing cells, HTRF antagonist assay. inhibition, % at 6.6 µM. actives 49% (n = 1,800); in the data active means inhibition above about 55%;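 further: CHO cells expressing OX1R stimulated with orexin A at about EC80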
CHO-K1 HTRF cnt: signal inhibition in parental CHO-K1 cells, counter-screen for OX1R antagonist project, cell-based, HTRF; HTRF counterscreen; actives 48% (n = 1,800); shares compounds with OX1R antag-1; AID 493232, 2011; inhibition, % at 6.6 µM; in the data active means inhibition above about 17%
A number is an active result; n = inactive; x = no result given. A selection: hits, their analogues and other compounds. The true share with any hit is near 4.5%.

SMILES | OX1R antag-1 | OX1R antag-2 | CHO parental Ca | TAAR1 agonist | TAAR1 antagonist | GPR7 antagonist | OX1R HTRF conf | CHO-K1 HTRF cnt
CCN(CC(=O)Nc1c(F)cccc1F)C(=O)c1ccc(OC)c(S(=O)(=O)NC2CCCC2)c1 | x | x | x | n | n | x | x | x
CCOC(=O)N1CCN(C(=O)C[C@H]2C[C@@]3(C(=O)OC)C(=C[C@H](C(C)C)O[C@@H]3C3CC3)N(Cc3ccccc3)C2=O)CC1 | x | x | x | n | n | x | x | x
Cc1ccc(-n2cc(CNCCCn3ccnc3C)c(-c3ccc(F)cc3)n2)cc1 | n | n | n | n | n | n | x | x
O=C(N/N=C/c1ccc2cccc(OCc3ccccc3)c2n1)c1ccc(Cl)cc1 | 79 | n | n | n | n | n | n | n
CC(C)N1C(=O)c2ccccc2NC(=O)C1C(=O)NCc1cccc(C(F)(F)F)c1 (stereo not drawn) | x | x | x | n | n | x | x | x
Clc1ccccc1Nc1nc(-c2cccnc2)cs1 | 84 | n | n | n | n | n | 77 | n
O=[N+]([O-])c1ccc(/C=N/n2cn[nH]c2=S)cc1 | 109 | n | n | n | n | n | 60 | 74
c1ccc2c(c1)oc1c(NCc3ccc4c(c3)OCO4)ncnc12 | 88 | n | n | x | x | n | 82 | n
C/C(=C\C(=O)c1ccncc1)Nc1ccccc1O | 91 | n | n | n | n | n | n | n
O=C(CSc1ccc([N+](=O)[O-])cn1)Nc1ccc2[nH]c(=O)[nH]c2c1 | 93 | n | n | n | n | n | n | 24
CCOc1cccc(-c2c(C(=O)N/N=C/c3ccncc3)nnn2-c2nonc2N)c1 | n | n | n | n | n | n | x | x
O=C(O)CSCC(=O)Nc1ccc(-c2nc3ccccc3s2)cc1 | n | n | n | n | n | n | x | x
O=C(Nc1ccc(N2CCOCC2)cc1)c1ccc([N+](=O)[O-])o1 | 95 | n | n | n | n | n | n | n
Cc1ccsc1C(=O)Nc1ccc(O)c(-c2nc3ccccc3s2)c1 | 80.7 | n | n | n | n | n | 73.4 | n
CN(c1ccccc1)S(=O)(=O)c1cccc(Cl)c1Cl | n | n | n | n | n | n | x | x
CC1(C)CC(NS(=O)(=O)c2ccc(F)cc2)CC(C)(C)N1 | 86 | n | n | n | n | n | n | n
COC(=O)[C@]12C[C@H](CC(=O)NCc3cccs3)C(=O)N(CCC3=CCCCC3)C1=C[C@H](COCc1ccccc1)O[C@@H]2C | x | x | x | n | n | x | x | x
Cc1c(=O)n(OCc2ccccc2)c2ccccc2[n+]1[O-] | 103 | n | n | n | n | n | n | 25
CCCn1c2c(c(=N)c3c1CCC3)CCC2 | n | n | n | n | n | n | x | x
COCCNC(=O)C1(C)CCN(C(=O)c2oc3ccccc3c2C)C1 (stereo not drawn) | x | x | x | n | n | x | x | x
C[n+]1cnc(-c2ccccc2)cc1-c1ccccc1 | 85 | n | n | n | n | n | n | 64
COc1cc(Br)c(/C=C/c2ccc3cccc(O)c3n2)cc1OC | n | n | n | n | n | n | x | x
O=C(CN1C(=O)NC2(CCc3ccccc32)C1=O)Nc1ccccc1OC(F)F (stereo not drawn) | n | n | n | n | n | x | x | x
COc1ccc(C#Cc2ccc3c(c2)c(=O)c2ccccc2n3C)cc1 | n | n | n | n | n | n | x | x
